Results published in ChEMBL document CHEMBL4368921, “Discovery of novel simplified isoxazole derivatives of sampangine as potent anti-cryptococcal agents” (2019).
Values after ≈ are worked out from the molar mass of the structure shown. Active and inactive are the calls of the source. The rule behind the calls is not given here.

Experiments:
[1] = test system: Candida albicans; assay: Antifungal activity against Candida albicans SC5314 after 48 hrs by serial dilution method; type: functional; details: SC5314, 48 h
In short: (§1)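 Broth serial dilution per NCCLS. Medium was RPMI 1640 buffered with 0.165M MOPS, NaHCO3 (0.2%) and NaOH (0.27%). Strains were pre-grown in YPD at 30 °C with shaking. Inoculum 10³ CFU/mL; compounds in DMSO. Plates incubated at 35 °C for 48 h. MIC80 is the concentration giving 80% inhibition.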

[2] = test system: Cryptococcus neoformans; assay: Antifungal activity against Cryptococcus neoformans var. grubii H99 after 48 hrs by serial dilution method; type: functional; in short: as §1
[3] = test system: Cryptococcus neoformans; assay: Inhibition of urease production in Cryptococcus neoformans var. grubii H99 at 64 ug/mL; type: functional, organism-based
In short: (§2)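 PBS-washed exponential H99 cells at 1×10^6 cells/mL in RPMI 1640 with drug. Drops placed on L-DOPA (melanin) or urea (urease) medium and incubated at 37 °C. Read-out: black versus white colonies for melanin, red medium for urease.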

[4] = test system: Cryptococcus neoformans; assay: Cell cycle arrest in Cryptococcus neoformans var. grubii H99 assessed as accumulation of cells at G1 phase at 2 ug/mL after 24 hrs by propidium iodide staining-based flow cytometric analysis (reference value: 12.24%); type: functional
In short: (§3)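 Exponential H99 cells washed three times with PBS and set at 5×10^5 cells/mL in RPMI 1640. Dosed 0.5, 1 or 2 µg/mL and shaken (200 rpm) at 30 °C for 24 h. Walls digested 1 h at 30 °C in PBS with 0.24% snailase, then fixed overnight in 70% ethanol. Stained with 50 µg/mL PI, 4 °C, 30 min; ~1×10^6 cells read by flow cytometry.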

[5] = test system: Cryptococcus neoformans; assay: Antibiofilm activity against Cryptococcus neoformans var. grubii H99 at 0.062 to 8 ug/mL after 24 hrs by XTT analysis; type: functional, organism-based
In short: (§4)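 H99 cells at 1.0×10^6 CFU/mL in RPMI 1640 left to adhere 90 min at 37 °C. Non-adherent cells were removed and the wells washed three times with PBS. Fresh RPMI with drug (0.062-8 µg/mL) or drug-free control was added, then 24 h more at 37 °C. Formation rate by XTT reduction. Means ± SD of three independent experiments; ANOVA and t-test.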

[6] = test system: Cryptococcus neoformans; assay: Induction of apoptosis in Cryptococcus neoformans var. grubii H99 assessed as early apoptotic cells at 1 ug/mL after 24 hrs by annexin V-FITC/propidium iodide staining-based flow cytometric analysis (reference value: 1.05%); type: functional
[7] = test system: Cryptococcus neoformans; assay: Induction of apoptosis in Cryptococcus neoformans var. grubii H99 assessed as necrotic cells at 1 ug/mL after 24 hrs by annexin V-FITC/propidium iodide staining-based flow cytometric analysis (reference value: 0.19%); type: functional
[8] = test system: Cryptococcus neoformans; assay: Antibiofilm activity against Cryptococcus neoformans var. grubii H99 at 0.062 ug/mL after 24 hrs by XTT analysis relative to control; type: functional; in short: as §4
[9] = test system: Cryptococcus neoformans; assay: Cell cycle arrest in Cryptococcus neoformans var. grubii H99 assessed as accumulation of cells at G1 phase at 1 ug/mL after 24 hrs by propidium iodide staining-based flow cytometric analysis (reference value: 12.24%); type: functional; in short: as §3
[10] = test system: Cryptococcus neoformans; assay: Fungistatic activity against Cryptococcus neoformans var. grubii H99 assessed as inhibition of cell growth at 1 ug/mL up to 48 hrs by time-growth curve assay; type: functional; details: read-out: GI
In short: (§5)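 Exponential H99 cells at 2×10^6 cells/mL in 5 mL RPMI 1640 with drug (0.062-1 µg/mL) or DMSO control. Shaken at 200 rpm, 30 °C. Cells counted at 0, 3, 6, 9, 12, 24 and 48 h. Three independent experiments.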

[11] = test system: Cryptococcus neoformans; assay: Fungicidal activity against Cryptococcus neoformans var. grubii H99 at 2 ug/mL after 48 hrs by time-kill assay; type: functional, organism-based
In short: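 Time-kill: PBS-washed exponential H99 cells at 2×10^6 cells/mL in 5 mL RPMI 1640 with drug, shaken (200 rpm) at 30 °C. Samples taken at 0, 6, 12, 24 and 48 h, diluted and plated on SDA. CFU counted after 48 h at 30 °C.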

[12] = test system: Cryptococcus neoformans; assay: Induction of apoptosis in Cryptococcus neoformans var. grubii H99 assessed as necrotic cells at 0.5 ug/mL after 24 hrs by annexin V-FITC/propidium iodide staining-based flow cytometric analysis (reference value: 0.19%); type: functional
[13] = test system: Cryptococcus neoformans; assay: Induction of apoptosis in Cryptococcus neoformans var. grubii H99 assessed as early apoptotic cells at 0.5 ug/mL after 24 hrs by annexin V-FITC/propidium iodide staining-based flow cytometric analysis (reference value: 1.05%); type: functional
[14] = test system: Cryptococcus neoformans; assay: Induction of apoptosis in Cryptococcus neoformans var. grubii H99 assessed as late apoptotic cells at 1 ug/mL after 24 hrs by annexin V-FITC/propidium iodide staining-based flow cytometric analysis (reference value: 0.15%); type: functional
[15] = test system: Cryptococcus gattii; assay: Antifungal activity against Cryptococcus gattii ATCC 14116 after 48 hrs by serial dilution method; details: ATCC 14116, 48 h
[16] = test system: Cryptococcus neoformans; assay: Inhibition of melanin production in Cryptococcus neoformans var. grubii H99 at 16 ug/mL; type: functional, organism-based; in short: as §2
[17] = test system: Cryptococcus neoformans; assay: Induction of apoptosis in Cryptococcus neoformans var. grubii H99 assessed as necrotic cells at 2 ug/mL after 24 hrs by annexin V-FITC/propidium iodide staining-based flow cytometric analysis (reference value: 0.19%); type: functional
[18] = test system: Cryptococcus neoformans; assay: Induction of apoptosis in Cryptococcus neoformans var. grubii H99 assessed as late apoptotic cells at 0.5 ug/mL after 24 hrs by annexin V-FITC/propidium iodide staining-based flow cytometric analysis (reference value: 0.15%); type: functional
[19] = test system: Cryptococcus neoformans; assay: Fungistatic activity against Cryptococcus neoformans var. grubii H99 up to 48 hrs by time-growth curve assay; type: functional, organism-based; in short: as §5
[20] = test system: Cryptococcus neoformans; assay: Cell cycle arrest in Cryptococcus neoformans var. grubii H99 assessed as accumulation of cells at G1 phase at 0.5 ug/mL after 24 hrs by propidium iodide staining-based flow cytometric analysis (reference value: 12.24%); type: functional; in short: as §3
[21] = test system: Cryptococcus neoformans; assay: Cell cycle arrest in Cryptococcus neoformans var. grubii H99 assessed as decrease in cells at S phase at 0.5 to 2 ug/mL after 24 hrs by propidium iodide staining-based flow cytometric analysis; type: functional, organism-based; in short: as §3
[22] = test system: Cryptococcus neoformans; assay: Fungistatic activity against Cryptococcus neoformans var. grubii H99 at 0.25 ug/mL up to 48 hrs by time-growth curve assay; type: functional, organism-based
[23] = test system: Cryptococcus neoformans; assay: Antifungal activity against Cryptococcus neoformans var. grubii ATCC 34877 after 48 hrs by serial dilution method; type: functional; details: var. grubii ATCC 34877, 48 h; in short: as §1
[24] = test system: Cryptococcus neoformans; assay: Induction of apoptosis in Cryptococcus neoformans var. grubii H99 assessed as late apoptotic cells at 2 ug/mL after 24 hrs by annexin V-FITC/propidium iodide staining-based flow cytometric analysis (reference value: 0.15%); type: functional
[25] = test system: Cryptococcus neoformans; assay: Induction of apoptosis in Cryptococcus neoformans var. grubii H99 assessed as early apoptotic cells at 2 ug/mL after 24 hrs by annexin V-FITC/propidium iodide staining-based flow cytometric analysis (reference value: 1.05%); type: functional

O=C1c2ccsc2C(=O)c2c(-c3cccc(Br)c3)noc21
MIC80 [1]: > 64 µg/mL
MIC80 [2]: > 64 µg/mL

CCc1noc2c1C(=O)c1sccc1C2=O
MIC80 [1]: 2 µg/mL (≈ 8.57 µM)
inhibition [3]: Active
Activity [4]: 48.61%
Activity [5]: Active
Activity [6]: 39.23%
Activity [7]: 0.51%
Activity [8]: >80%
Activity [9]: 49.14%
inhibition of growth at 1 µg/mL [10]: 100%
Activity [11]: Active
Activity [12]: 1.35%
Activity [13]: 20.49%
Activity [14]: 5.39%
MIC80 [15]: 0.25 µg/mL (≈ 1.07 µM)
inhibition [16]: Active
Activity [17]: 0.32%
MIC80 [2]: 0.031 µg/mL (≈ 0.133 µM)
Activity [18]: 3.33%
Activity [19]: Dose-dependent effect
Activity [20]: 50.21%
Activity [21]: Active
Activity [22]: Active
MIC80 [23]: 0.12 µg/mL (≈ 0.514 µM)
Activity [24]: 6.78%
Activity [25]: 50.7%

O=C1c2ccsc2C(=O)c2c(-c3ccccc3Cl)noc21
MIC80 [1]: > 64 µg/mL
MIC80 [2]: 0.25 µg/mL (≈ 0.792 µM)

Cc1ccccc1-c1noc2c1C(=O)c1sccc1C2=O
MIC80 [1]: > 64 µg/mL
MIC80 [2]: 0.25 µg/mL (≈ 0.847 µM)

COc1ccc(-c2noc3c2C(=O)c2sccc2C3=O)cc1
MIC80 [1]: > 64 µg/mL
MIC80 [2]: 1 µg/mL (≈ 3.21 µM)

COc1cccc(-c2noc3c2C(=O)c2sccc2C3=O)c1
MIC80 [1]: > 64 µg/mL
MIC80 [2]: > 64 µg/mL

Cc1ccc(-c2noc3c2C(=O)c2sccc2C3=O)cc1
MIC80 [1]: > 64 µg/mL
MIC80 [2]: 1 µg/mL (≈ 3.39 µM)

C[C@@H]1[C@H](O)[C@@H](C)/C=C/C=C/C=C/C=C/C=C/C=C/C=C/[C@H](O[C@@H]2O[C@H](C)[C@@H](O)[C@H](N)[C@@H]2O)C[C@@H]2O[C@](O)(C[C@@H](O)C[C@@H](O)[C@H](O)CC[C@@H](O)C[C@@H](O)CC(=O)O[C@H]1C)C[C@H](O)[C@H]2C(=O)O
Activity [5]: Active

Cn1cccc1-c1noc2c1C(=O)c1sccc1C2=O
MIC80 [1]: 16 µg/mL (≈ 56.3 µM)
MIC80 [2]: 4 µg/mL (≈ 14.1 µM)

O=C1c2ccsc2C(=O)c2c(-c3cccc(Cl)c3)noc21
MIC80 [1]: > 64 µg/mL
MIC80 [2]: > 64 µg/mL

O=C1c2ccsc2C(=O)c2c(-c3ccncc3)noc21
MIC80 [1]: 8 µg/mL (≈ 28.3 µM)
MIC80 [15]: 1 µg/mL (≈ 3.54 µM)
MIC80 [2]: 0.25 µg/mL (≈ 0.886 µM)
MIC80 [23]: 0.5 µg/mL (≈ 1.77 µM)
